Results on 6 compounds are retold here after ChEMBL document CHEMBL4364287, “Enhanced Inhibition of Influenza A Virus Adhesion by Di- and Trivalent Hemagglutinin Inhibitors” (J Med Chem, 2019).

In data set [1] the test system is Influenza A virus (A/Netherlands/178/1995(H3N2)). The experiment in a line: Potency index, ratio of compound 7 IC50 to test compound IC50 for inhibition of sensor loaded biotinylated-LAMP1 binding to Influenza A virus (A/Netherlands/178/1995(H3N2)) H3 hemagglutinin expressed in Influenza virus WU95.
Data set [2] has the same test system. Put plainly: Inhibition of sensor loaded biotinylated-LAMP1 binding to Influenza A virus (A/Netherlands/178/1995(H3N2)) H3 hemagglutinin expressed in Influenza virus WU95 at 3 uM in presence of NA inhibitor oseltamivir carboxylate by biolayer interferometric analysis. Summed up: (§1)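 OctetRed BLI: streptavidin sensors were saturated with biotinylated LAMP1 in PBS pH 7.4. They were dipped into WU95 (8 HAU, 2.5 × 10^8 particles per well) preincubated 4 h at room temperature with compound and 10 µM (end concentration) oseltamivir carboxylate. Initial binding rate was compared with a no-compound control.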

The test system of data set [3] is Influenza A virus. Put plainly: Antiviral activity against Influenza A virus WU95 expressing Influenza A virus (A/Netherlands/178/1995(H3N2)) H3 hemagglutinin infected in MDCK2 cells assessed as reduction in virus-induced cytopathogenicity preincubated with virus for 4 hrs followed by cell infection and measured after 3 days by DAPI staining-based assay. It is filed as functional, organism-based. Summed up: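 WU95 virus was preincubated 4 h at room temperature in Opti-mem with varying compound concentrations. It was then inoculated onto confluent MDCK-II cells at MOI 0.005 and held 3 days with 1 µg/ml TPCK-trypsin to allow multiple rounds of infection. Cells were fixed and DAPI-stained, and monolayers inspected visually; absence of stained cells was taken as cell killing.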

The nature of data set [4]: Inhibition of sensor loaded biotinylated-LAMP1 binding to Influenza A virus (A/Netherlands/178/1995(H3N2)) H3 hemagglutinin expressed in Influenza virus WU95 in presence of NA inhibitor oseltamivir carboxylate by biolayer interferometric analysis. Summed up: as §1
In data set [5] the test system is Influenza A virus (A/Bilthoven/1761/1976(H3N2)). The experiment in a line: Inhibition of sensor loaded biotinylated-LAMP1 binding to Influenza A virus (A/Bilthoven/1761/1976(H3N2)) H3 hemagglutinin expressed in Influenza virus VI75 at 3 uM by biolayer interferometric analysis. Summed up: (§2)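 BLI with streptavidin sensors loaded to saturation with biotinylated LAMP1 (PBS, pH 7.4). VI75 virus was preincubated 4 h at room temperature with 3 µM compound, without or with 10 µM oseltamivir carboxylate. Initial virus binding rate was compared with a compound-free control.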

Data set [6] shares this test system. Put plainly: Inhibition of sensor loaded biotinylated-LAMP1 binding to Influenza A virus (A/Bilthoven/1761/1976(H3N2)) H3 hemagglutinin expressed in Influenza virus VI75 at 3 uM in presence of NA inhibitor oseltamivir carboxylate by biolayer interferometric analysis. In a few lines:
as §2

For data set [7], the system named is Influenza A virus. Put plainly: Antiviral activity against Influenza A virus WU95 expressing Influenza A virus (A/Netherlands/178/1995(H3N2)) H3 hemagglutinin infected in MDCK2 cells preincubated with virus for 4 hrs followed by cell infection and measured at 7 hrs post-infection by DAPI staining-based assay. The class given is functional, organism-based. Summed up: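 Single-cycle infection: WU95 in Opti-mem was preincubated 4 h at room temperature with varying compound concentrations. Confluent MDCK-II cells were inoculated in triplicate at MOI 0.005 and fixed at 7 h post-infection in methanol (−20 °C, 5 min). Cells were immunostained for nucleoprotein (HB65, Alexa 488 secondary), counterstained with DAPI, and infected cells per well were counted.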

In a further data set the test system is MDCK-II. Put plainly: Cytotoxicity against MDCK2 cells assessed as reduction in cell viability measured after 24 hrs by WST1 assay. It is filed as cell-based, Canis lupus familiaris. As to conditions: dog. Summed up: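 MDCK-II cells were incubated 24 h in Opti-mem with compounds at different concentrations. Cell number and viability were then read by WST-1 assay.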

Data set [8] deals with Influenza A virus (A/Netherlands/178/1995(H3N2)). The experiment in a line: Inhibition of sensor loaded biotinylated-LAMP1 binding to Influenza A virus (A/Netherlands/178/1995(H3N2)) H3 hemagglutinin expressed in Influenza virus WU95 at 20 uM in presence of NA inhibitor oseltamivir carboxylate by biolayer interferometric analysis. Summed up: as §1
For data set [9] the test system is unchanged. The experiment in a line: Potency index, ratio of compound 8 IC50 to test compound IC50 for Inhibition of Influenza A virus (A/Netherlands/178/1995(H3N2)) H3 hemagglutinin expressed in Influenza virus WU95 assessed as reduction in human erythrocytes hemagglutination. It is filed as cell-based.
Data set [10] is described as follows: Inhibition of Influenza A virus (A/Netherlands/178/1995(H3N2)) H3 hemagglutinin expressed in Influenza virus WU95 assessed as reduction in human erythrocytes hemagglutination preincubated for 4 hrs followed by erythrocytes addition and measured after 2 hrs. It is filed as cell-based. In a few lines: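 Four hemagglutination units of virus were preincubated 4 h at room temperature with limiting compound dilutions in the presence of oseltamivir carboxylate. Then 0.5% (v/v) erythrocytes were added for 2 h at 4 °C. The lowest inhibiting concentration was recorded; two experiments were run in duplicate and means are reported.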

Data set [11] concerns Influenza A virus. Put plainly: Antiviral activity against Influenza A virus WU95 expressing Influenza A virus (A/Netherlands/178/1995(H3N2)) H3 hemagglutinin infected in MDCK2 cells at 20 nM preincubated with virus for 4 hrs followed by cell infection and measured after 2 hrs by DAPI staining-based assay. The class given is functional, organism-based. Summed up:
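WU95 was preincubated 4 h at room temperature in Opti-mem with or without 15 µM compound, ±10 µM oseltamivir carboxylate. The mixture was diluted 500-fold onto confluent MDCK-II for 2 h, giving end concentrations of 30 nM compound, 20 nM OC and MOI 0.01. Cells were washed, kept overnight at 37 °C with 10 nM bafilomycin, then fixed and nucleoprotein-immunostained.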

pIC50, pKi: −log10 of the molar value. Activity calls are given as the source filed them. No cut-off for these calls is given here.

In the case of `CC(=O)N[C@H]1[C@H](O[C@H]2[C@@H](O)[C@@H](CO)O[C@@H](O[C@H]3[C@H](O)[C@@H](O)[C@H](OCc4cn(CCCC(=O)Nc5cccc(-c6cc(-c7cccc(NC(=O)CCCn8cc(CO[C@@H]9O[C@H](CO)[C@@H](O[C@@H]%10O[C@H](CO)[C@H](O)[C@H](O[C@@H]%11O[C@H](CO)[C@@H](O[C@@H]%12O[C@H](CO[C@]%13(C(=O)O)C[C@H](O)[C@@H](NC(C)=O)[C@H]([C@H](O)[C@H](O)CO)O%13)[C@H](O)[C@H](O)[C@H]%12O)[C@H](O)[C@H]%11NC(C)=O)[C@H]%10O)[C@H](O)[C@H]9O)nn8)c7)cc(-c7cccc(NC(=O)CCCn8cc(CO[C@@H]9O[C@H](CO)[C@@H](O[C@@H]%10O[C@H](CO)[C@H](O)[C@H](O[C@@H]%11O[C@H](CO)[C@@H](O[C@@H]%12O[C@H](CO[C@]%13(C(=O)O)C[C@H](O)[C@@H](NC(C)=O)[C@H]([C@H](O)[C@H](O)CO)O%13)[C@H](O)[C@H](O)[C@H]%12O)[C@H](O)[C@H]%11NC(C)=O)[C@H]%10O)[C@H](O)[C@H]9O)nn8)c7)c6)c5)nn4)O[C@@H]3CO)[C@@H]2O)O[C@H](CO)[C@@H](O[C@@H]2O[C@H](CO[C@]3(C(=O)O)C[C@H](O)[C@@H](NC(C)=O)[C@H]([C@H](O)[C@H](O)CO)O3)[C@H](O)[C@H](O)[C@H]2O)[C@@H]1O`, the Ratio IC50 in data set [1] is 71. Also, the inhibition result in data set [2], in data set [5] and in data set [6] was “Active” each time. For the same compound, the result in the data set on Influenza A virus [3] was Active. Moreover, the negative-log IC50 (pIC50) is 5.37 in data set [4] and 4.82 in the data set with Influenza A virus [7]. Further, in the data set on MDCK-II, the Activity result is on record as “Non-Toxic”.

Consider `CC(=O)N[C@H]1[C@H](O[C@H]2[C@@H](O)[C@@H](CO)O[C@@H](O[C@H]3[C@H](O)[C@@H](O)[C@H](n4cc(-c5ccc(-c6cn(CCCC(=O)Nc7cccc(-c8cc(-c9cccc(NC(=O)CCCn%10cc(-c%11ccc(-c%12cn([C@@H]%13O[C@H](CO)[C@@H](O[C@@H]%14O[C@H](CO)[C@H](O)[C@H](O[C@@H]%15O[C@H](CO)[C@@H](O[C@@H]%16O[C@H](CO)[C@H](O)[C@H](O)[C@H]%16O)[C@H](O)[C@H]%15NC(C)=O)[C@H]%14O)[C@H](O)[C@H]%13O)nn%12)cc%11)nn%10)c9)cc(-c9cccc(NC(=O)CCCn%10cc(-c%11ccc(-c%12cn([C@@H]%13O[C@H](CO)[C@@H](O[C@@H]%14O[C@H](CO)[C@H](O)[C@H](O[C@@H]%15O[C@H](CO)[C@@H](O[C@@H]%16O[C@H](CO)[C@H](O)[C@H](O)[C@H]%16O)[C@H](O)[C@H]%15NC(C)=O)[C@H]%14O)[C@H](O)[C@H]%13O)nn%12)cc%11)nn%10)c9)c8)c7)nn6)cc5)nn4)O[C@@H]3CO)[C@@H]2O)O[C@H](CO)[C@@H](O[C@@H]2O[C@H](CO)[C@H](O)[C@H](O)[C@H]2O)[C@@H]1O`, for which the inhibition entry in data set [8] is “inactive”.

Take `CC(=O)N[C@H]1[C@H]([C@H](O)[C@H](O)CO)O[C@@](OC[C@H]2O[C@@H](O[C@H]3[C@H](O)[C@@H](O)[C@H](OCc4cn(CCCC(=O)Nc5cccc(-c6cc(-c7cccc(NC(=O)CCCn8cc(CO[C@@H]9O[C@H](CO)[C@@H](O[C@@H]%10O[C@H](CO[C@]%11(C(=O)O)C[C@H](O)[C@@H](NC(C)=O)[C@H]([C@H](O)[C@H](O)CO)O%11)[C@H](O)[C@H](O)[C@H]%10O)[C@H](O)[C@H]9O)nn8)c7)cc(-c7cccc(NC(=O)CCCn8cc(CO[C@@H]9O[C@H](CO)[C@@H](O[C@@H]%10O[C@H](CO[C@]%11(C(=O)O)C[C@H](O)[C@@H](NC(C)=O)[C@H]([C@H](O)[C@H](O)CO)O%11)[C@H](O)[C@H](O)[C@H]%10O)[C@H](O)[C@H]9O)nn8)c7)c6)c5)nn4)O[C@@H]3CO)[C@H](O)[C@@H](O)[C@H]2O)(C(=O)O)C[C@@H]1O`: the Ratio IC50 is 7 in data set [9] and 20 in data set [1]. Further, the pIC50 in data set [4] is 4.82. Also, in data set [10], the pKi is 4.28.

In the case of `CC(=O)N[C@H]1[C@H]([C@H](O)[C@H](O)CO)O[C@@](OC[C@H]2O[C@@H](O[C@H]3[C@H](O)[C@@H](O)[C@H](OCc4cn([C@@H]5O[C@H](CO)[C@@H](n6cc(-c7ccc(-c8cn([C@H]9[C@H](O)[C@@H](O)[C@H](n%10cc(CO[C@@H]%11O[C@H](CO)[C@@H](O[C@@H]%12O[C@H](CO[C@]%13(C(=O)O)C[C@H](O)[C@@H](NC(C)=O)[C@H]([C@H](O)[C@H](O)CO)O%13)[C@H](O)[C@H](O)[C@H]%12O)[C@H](O)[C@H]%11O)nn%10)O[C@@H]9CO)nn8)cc7)nn6)[C@H](O)[C@H]5O)nn4)O[C@@H]3CO)[C@H](O)[C@@H](O)[C@H]2O)(C(=O)O)C[C@@H]1O`, the Ratio IC50 in [1] was determined as 23. The negative-log IC50 (pIC50) in [4] was 4.89.

On to `C#CCO[C@@H]1O[C@H](CO)[C@@H](O[C@@H]2O[C@H](CO[C@]3(C(=O)O)C[C@H](O)[C@@H](NC(C)=O)[C@H]([C@H](O)[C@H](O)CO)O3)[C@H](O)[C@H](O)[C@H]2O)[C@H](O)[C@H]1NC(C)=O`, for which, in [4], the negative logarithm of the IC50 (pIC50) is 3.52.

For `CCC(CC)O[C@@H]1C=C(C(=O)O)C[C@H](N)[C@H]1NC(C)=O`, the outcome in the data set with Influenza A virus [11] was Active.
